The record followed here is ChEMBL document CHEMBL5247599, “New β-arylchalcogeno amines with procognitive properties targeting Carbonic Anhydrases and Monoamine Oxidases” (Eur J Med Chem, 2022).

For data set [1], the target named is Carbonic anhydrase 5B, mitochondrial (Homo sapiens) (UniProt Q9Y2D0). The experiment in a line: Binding affinity to human CA5b by phenol red dye based stopped flow CO2 hydration assay. To be noted: filed as activator. Summed up:
(§1)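 Purified recombinant human CA isoforms. CA-catalysed CO2 hydration was followed by stopped-flow with phenol red at 557 nm, taking initial rates over 10–100 s from at least six traces of the first 5–10% of reaction. Uncatalysed rates were subtracted. Activator stocks were 0.1 mM in deionised water, diluted down to 0.1 nM in assay buffer. K_A came from non-linear least-squares Michaelis–Menten fitting.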

For data set [2], the target named is Carbonic anhydrase 6 (Homo sapiens) (UniProt P23280). The experiment in a line: Binding affinity to human CA6 by phenol red dye based stopped flow CO2 hydration assay. To be noted: filed as activator. A digest of the protocol:
as §1

Data set [3] deals with Mus musculus. The experiment in a line: Pro-cognitive activity in C57Bl6 mouse assessed as attenuation of long-term memory deficit by measuring increase in exploration time for novel object at 25 nmol/uL, icv measured after 24 hrs by novel object recognition test. The class given is functional, organism-based. A digest of the protocol: (§2)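 Novel object recognition in adult male C57Bl6 mice. Habituation was 10 min in an empty arena. Twenty-four hours later, mice explored two identical objects for 5 min, then received an immediate 5 µL lateral-ventricle infusion at 1 µL/min. A 5-min retention test with one familiar and one novel object followed 24 h later. Scores were % exploration time and DI = (tN−tF)/(tN+tF).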

Data set [4] has as its system Mus musculus. Briefly: Pro-cognitive activity in C57Bl6 mouse assessed as attenuation of long-term memory deficit by measuring increase in exploration time for novel object by measuring discrimination index at 50 nmol/uL, icv measured after 24 hrs by novel object recognition test. The class given is functional. Summed up:
as §2

For data set [5], the target named is Carbonic anhydrase 13 (Homo sapiens) (UniProt Q8N1Q1). Briefly: Binding affinity to human CA13 by phenol red dye based stopped flow CO2 hydration assay. Particulars: filed as activator. A digest of the protocol:
as §1

For data set [6], the target named is Carbonic anhydrase 12 (Homo sapiens) (UniProt O43570). Briefly: Binding affinity to human CA12 by phenol red dye based stopped flow CO2 hydration assay. Particulars: filed as activator. Summed up: as §1
Carbonic anhydrase 12 (Homo sapiens), sequence (O43570 whole entry): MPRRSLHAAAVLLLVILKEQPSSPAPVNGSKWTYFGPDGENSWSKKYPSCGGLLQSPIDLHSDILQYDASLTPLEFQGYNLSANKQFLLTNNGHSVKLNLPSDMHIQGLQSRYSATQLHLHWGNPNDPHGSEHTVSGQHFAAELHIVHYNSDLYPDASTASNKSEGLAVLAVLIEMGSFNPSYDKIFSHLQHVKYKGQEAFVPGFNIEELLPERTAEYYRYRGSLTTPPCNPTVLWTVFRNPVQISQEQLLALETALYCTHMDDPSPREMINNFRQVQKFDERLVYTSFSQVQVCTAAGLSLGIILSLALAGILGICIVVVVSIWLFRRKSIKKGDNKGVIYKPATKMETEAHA
Data set [7] deals with Carbonic anhydrase 7 (Homo sapiens) (UniProt P43166). The experiment in a line: Binding affinity to human CA7 by phenol red dye based stopped flow CO2 hydration assay. Particulars: filed as activator. A digest of the protocol:
as §1

For data set [8], the target named is T1, Amine oxidase [flavin-containing] B (Homo sapiens, UniProt P27338).
T1 sequence (P27338 whole entry): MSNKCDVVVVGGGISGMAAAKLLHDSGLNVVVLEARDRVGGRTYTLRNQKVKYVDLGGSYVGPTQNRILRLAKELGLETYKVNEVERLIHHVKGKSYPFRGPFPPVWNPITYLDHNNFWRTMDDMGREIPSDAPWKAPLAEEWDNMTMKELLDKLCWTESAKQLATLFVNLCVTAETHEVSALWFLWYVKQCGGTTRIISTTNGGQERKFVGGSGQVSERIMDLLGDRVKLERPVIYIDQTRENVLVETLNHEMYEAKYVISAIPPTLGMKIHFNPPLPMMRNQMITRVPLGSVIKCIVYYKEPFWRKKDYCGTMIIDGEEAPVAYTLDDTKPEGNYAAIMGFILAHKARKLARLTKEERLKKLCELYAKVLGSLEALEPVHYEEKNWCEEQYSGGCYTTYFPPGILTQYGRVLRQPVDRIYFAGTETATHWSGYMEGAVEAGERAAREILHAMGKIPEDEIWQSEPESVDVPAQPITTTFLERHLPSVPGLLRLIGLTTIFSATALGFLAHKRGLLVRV

Data set [9] has as its target Carbonic anhydrase 14 (Homo sapiens) (UniProt Q9ULX7). Briefly: Binding affinity to human CA14 by phenol red dye based stopped flow CO2 hydration assay. Particulars: filed as activator. Summed up: as §1
Data set [10] has as its system Mus musculus. Briefly: Pro-cognitive activity in C57Bl6 mouse assessed as attenuation of long-term memory deficit by measuring increase in exploration time for novel juvenile by measuring discrimination index at 50 nmol/uL, icv measured after 48 hrs by novel object recognition test. The class given is functional. A digest of the protocol:
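Social recognition in adult male C57Bl6 mice with intracerebroventricular cannulae. Habituation was 10 min with two empty cups. Twenty-four hours later, a novel 3–4-week-old juvenile was placed under one cup for 10 min of exploration, followed immediately by a 5 µL infusion at 1 µL/min. Retention 48 h later offered familiar versus novel juvenile, scoring snout-to-cup contact. DI = (tN−tF)/(tN+tF).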

Data set [11] concerns Mus musculus. The experiment in a line: Pro-cognitive activity in C57Bl6 mouse assessed as attenuation of long-term memory deficit by measuring increase in exploration time for novel object by measuring discrimination index at 25 nmol/uL, icv measured after 24 hrs by novel object recognition test.
Data set [12] deals with Carbonic anhydrase 3 (Homo sapiens) (UniProt P07451). Briefly: Binding affinity to human CA3 by phenol red dye based stopped flow CO2 hydration assay. To be noted: filed as activator. Summed up:
as §1

Data set [13] deals with Carbonic anhydrase 1 (Homo sapiens) (UniProt P00915). Briefly: Binding affinity to human CA1 by phenol red dye based stopped flow CO2 hydration assay. To be noted: filed as activator. A digest of the protocol: as §1
Carbonic anhydrase 1 (Homo sapiens), sequence (P00915 2-261 limits assumed): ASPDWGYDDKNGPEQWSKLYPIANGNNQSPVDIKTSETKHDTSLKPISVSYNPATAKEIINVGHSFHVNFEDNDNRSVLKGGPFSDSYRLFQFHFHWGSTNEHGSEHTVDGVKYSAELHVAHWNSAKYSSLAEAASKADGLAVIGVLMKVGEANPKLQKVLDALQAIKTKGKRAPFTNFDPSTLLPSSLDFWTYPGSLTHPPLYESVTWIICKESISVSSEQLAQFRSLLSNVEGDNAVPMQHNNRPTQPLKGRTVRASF
Data set [14] addresses Carbonic anhydrase 9 (Homo sapiens) (UniProt Q16790). Briefly: Binding affinity to human CA9 by phenol red dye based stopped flow CO2 hydration assay. Particulars: filed as activator. Summed up:
as §1

In data set [15] the target is Carbonic anhydrase 5A, mitochondrial (Homo sapiens) (UniProt P35218). Briefly: Binding affinity to human CA5a by phenol red dye based stopped flow CO2 hydration assay. Particulars: filed as activator. A digest of the protocol: as §1
Carbonic anhydrase 5A, mitochondrial (Homo sapiens), sequence (P35218 whole entry): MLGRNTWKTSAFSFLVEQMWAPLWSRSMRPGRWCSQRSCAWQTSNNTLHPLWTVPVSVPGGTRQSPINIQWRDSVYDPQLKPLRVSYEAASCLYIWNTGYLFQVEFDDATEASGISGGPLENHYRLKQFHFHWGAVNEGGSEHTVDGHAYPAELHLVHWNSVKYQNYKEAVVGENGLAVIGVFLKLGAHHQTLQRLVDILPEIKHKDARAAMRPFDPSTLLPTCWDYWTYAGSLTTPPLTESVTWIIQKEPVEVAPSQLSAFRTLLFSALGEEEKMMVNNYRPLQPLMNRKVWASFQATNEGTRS
For data set [16], the system named is Mus musculus. Briefly: Pro-cognitive activity in C57Bl6 mouse assessed as attenuation of long-term memory deficit by measuring increase in exploration time for novel juvenile at 25 nmol/uL, icv measured after 48 hrs by novel object recognition test. The class given is functional, organism-based. Summed up:
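Male adult C57Bl6 mice (8–9 weeks), lateral-ventricle cannula implanted 7 days earlier. Social recognition: 10-min habituation to arena with two empty cups; 24 h later 10-min acquisition with an unfamiliar juvenile (3–4 weeks) under one wire cup. Immediately after, 5 µL i.c.v. infusion at 1 µL/min. Retention at 48 h with familiar and novel juvenile; percentage time exploring each cup (snout-to-cup contact).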

Data set [17] can be described thus: Toxicity in overnight fasted C57Bl6 mouse assessed as reduction in food intake at 50 nmol/uL administered directly into lateral ventricle measured for 2 hrs. Particulars: in vivo, icv_or_intrathecal. A digest of the protocol:
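Overnight-fasted male C57Bl6 mice received a lateral-ventricle infusion. Food was presented 30 min later, and intake was recorded at 0.5 h intervals over 2 h as cumulative consumption corrected for body weight; n = 8–9 per group.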

Data set [18] is described as follows: Toxicity in C57Bl6 mouse assessed as reduction in distance travel at 50 nmol/uL administered directly into lateral ventricle by open field test. Particulars: in vivo, icv_or_intrathecal. Summed up: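 Cannulated adult male C57Bl6 mice were placed in a 60×70 cm open-field arena 30 min after a 5 µL lateral-ventricle infusion. Total distance travelled over a 5-min session was recorded by overhead video tracking.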

The structures appear in SMILES notation. Active and inactive are the calls of the source. No cut-off for these calls is given here.

One may read the IC50 as the concentration that inhibits the measured activity by half.

Carbonic anhydrase 6 (Homo sapiens), sequence (P23280 whole entry): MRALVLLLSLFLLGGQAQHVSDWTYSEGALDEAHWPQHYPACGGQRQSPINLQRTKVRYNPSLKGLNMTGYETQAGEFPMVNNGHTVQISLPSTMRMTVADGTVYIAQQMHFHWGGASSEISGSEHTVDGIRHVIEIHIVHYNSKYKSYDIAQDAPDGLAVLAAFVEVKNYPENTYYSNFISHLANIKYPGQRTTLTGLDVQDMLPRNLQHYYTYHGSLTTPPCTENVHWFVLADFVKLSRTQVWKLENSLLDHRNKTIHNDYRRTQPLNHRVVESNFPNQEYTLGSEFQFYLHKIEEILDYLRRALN
Carbonic anhydrase 7 (Homo sapiens), sequence (P43166 whole entry): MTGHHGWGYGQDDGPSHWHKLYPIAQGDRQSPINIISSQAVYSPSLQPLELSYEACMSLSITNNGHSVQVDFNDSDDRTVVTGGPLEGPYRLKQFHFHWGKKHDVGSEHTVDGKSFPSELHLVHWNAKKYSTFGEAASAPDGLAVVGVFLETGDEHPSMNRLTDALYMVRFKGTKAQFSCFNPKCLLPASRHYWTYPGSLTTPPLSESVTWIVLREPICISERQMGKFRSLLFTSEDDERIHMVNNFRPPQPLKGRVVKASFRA
Carbonic anhydrase 3 (Homo sapiens), sequence (P07451 whole entry): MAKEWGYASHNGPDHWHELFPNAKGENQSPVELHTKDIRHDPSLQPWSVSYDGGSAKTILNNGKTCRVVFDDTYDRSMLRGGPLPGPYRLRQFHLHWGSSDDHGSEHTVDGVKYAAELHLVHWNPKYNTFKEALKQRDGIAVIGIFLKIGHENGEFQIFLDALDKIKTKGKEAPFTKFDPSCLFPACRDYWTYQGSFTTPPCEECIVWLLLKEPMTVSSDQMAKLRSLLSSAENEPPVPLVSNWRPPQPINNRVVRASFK
Carbonic anhydrase 14 (Homo sapiens), sequence (Q9ULX7 whole entry): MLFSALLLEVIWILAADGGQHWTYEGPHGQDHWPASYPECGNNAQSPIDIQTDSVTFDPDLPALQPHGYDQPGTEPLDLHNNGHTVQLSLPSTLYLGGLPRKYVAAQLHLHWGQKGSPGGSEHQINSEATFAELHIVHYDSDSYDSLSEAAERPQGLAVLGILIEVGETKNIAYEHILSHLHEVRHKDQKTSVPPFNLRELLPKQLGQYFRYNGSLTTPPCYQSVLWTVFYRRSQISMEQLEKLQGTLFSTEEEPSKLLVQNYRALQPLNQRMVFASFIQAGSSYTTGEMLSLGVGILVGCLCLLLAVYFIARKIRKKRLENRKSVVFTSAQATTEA
Carbonic anhydrase 5B, mitochondrial (Homo sapiens), sequence (Q9Y2D0 whole entry, canonical isoform): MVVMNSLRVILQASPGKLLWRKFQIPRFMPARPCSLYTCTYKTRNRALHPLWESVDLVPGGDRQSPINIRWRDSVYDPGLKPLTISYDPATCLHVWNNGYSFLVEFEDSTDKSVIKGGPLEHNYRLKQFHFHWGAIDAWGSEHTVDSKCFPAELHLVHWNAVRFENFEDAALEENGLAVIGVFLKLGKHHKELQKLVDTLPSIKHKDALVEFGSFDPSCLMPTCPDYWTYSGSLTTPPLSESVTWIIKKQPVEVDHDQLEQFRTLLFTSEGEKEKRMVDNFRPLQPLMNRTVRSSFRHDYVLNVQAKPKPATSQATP
Carbonic anhydrase 13 (Homo sapiens), sequence (Q8N1Q1 whole entry, looked up): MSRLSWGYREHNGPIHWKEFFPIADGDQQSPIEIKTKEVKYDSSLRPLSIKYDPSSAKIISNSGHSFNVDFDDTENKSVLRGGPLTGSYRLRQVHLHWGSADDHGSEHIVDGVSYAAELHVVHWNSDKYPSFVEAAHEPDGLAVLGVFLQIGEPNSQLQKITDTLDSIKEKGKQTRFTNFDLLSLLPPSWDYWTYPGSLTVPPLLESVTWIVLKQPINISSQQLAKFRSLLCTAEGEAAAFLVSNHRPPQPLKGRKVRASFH

Take `CC(N)CSc1ccccc1` (stereo not drawn): the Ka in data set [1] worked out at 18.7 µM; in data set [2], 70.9 µM; in [5] it was 82.4 µM; in data set [6], 43.3 µM; in [7], 23.4 µM; in data set [9], 9.8 µM. For the same compound, the Ka in data set [12] stood at 26.8 µM; in data set [13], 11.8 µM; in data set [14] it was 74.8 µM; in [15] it was 12.4 µM. Further, the outcome with Mus musculus [3] and with Mus musculus [16] was inactive. In addition, the Activity_index in the data set on Mus musculus [4] amounted to 0.185; in the data set with Mus musculus [10], 0.138; with Mus musculus [11] it was 0.111. In addition, the concentration for half-maximal inhibition (IC50) in data set [8] worked out at 57.3 µM. The Activity entry in data set [17] and in [18] was “Non-Toxic” throughout.
